Screening results deposited in PubChem BioAssay by The Scripps Research Institute Molecular Screening Center.
Shown are actives, neighbours in structure and some others; about 3.9% of the full set was active somewhere.
RORA act: activators of human nuclear receptor RORA; P35398; CHO-K1 Gal4-RORA LBD luciferase reporter, luminescence; percent increase over mock-subtracted basal signal; activation, % at 10 µM; 65,000 tested, 1.5% active;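 active = activation above the mean of all tested compounds plus 3 SD, cut at about 49% in these data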;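 also: 0% = DMSO-treated RORA cells and 100% = added signal equal to DMSO minus mock-transfected cells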
Target sequence (P35398 whole entry, looked up, the tested form may be a part): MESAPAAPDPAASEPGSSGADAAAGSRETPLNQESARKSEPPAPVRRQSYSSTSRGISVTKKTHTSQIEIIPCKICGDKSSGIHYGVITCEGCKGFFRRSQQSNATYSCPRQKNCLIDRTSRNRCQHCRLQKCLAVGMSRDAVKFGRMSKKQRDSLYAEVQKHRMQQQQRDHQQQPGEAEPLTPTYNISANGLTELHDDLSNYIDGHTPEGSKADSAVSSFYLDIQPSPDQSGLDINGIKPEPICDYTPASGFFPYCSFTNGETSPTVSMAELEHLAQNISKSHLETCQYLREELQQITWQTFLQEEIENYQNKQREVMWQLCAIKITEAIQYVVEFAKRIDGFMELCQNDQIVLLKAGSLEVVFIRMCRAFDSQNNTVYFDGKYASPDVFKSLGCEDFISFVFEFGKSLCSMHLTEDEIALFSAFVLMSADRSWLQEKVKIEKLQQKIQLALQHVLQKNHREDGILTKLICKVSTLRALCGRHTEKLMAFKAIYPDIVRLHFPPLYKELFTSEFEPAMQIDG
Jurkat viability: cytotoxicity toward Jurkat cells | 56,000 tested, 1.2% active | Jurkat E6.1 viability, ATP luminescence, 48 h | inhibition, % at 4 µM;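 active = inhibition above the mean inhibition of all tested compounds plus 3 SD, cut at about 28% in these data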
HEK293 NFkB inh: inhibitors of the PMA/ionomycin-induced NF-kB reporter in HEK293 cells; HEK-293 NF-kB luciferase reporter, luminescence; inhibition, % at 3 µM; 62,000 tested, 0.21% active; AID 465;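 active = inhibition above the mean of all tested compounds plus 3 SD, cut at about 40% in these data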;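 also: 0% = stimulated DMSO wells and 100% = 10 µM reference inhibitor 5653914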
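Timing: 1 h pretreatment, 16 h stimulation, 37 °C; system: HEK-293 cells with stable firefly luciferase reporter driven by four HIV NF-kB elements; doses: 3 µM once, 0.30% DMSO; measured by: luciferase luminescence; control set: DMSO and 10 µM reference inhibitor; repeats: single test; reagent: PMA plus ionomycin mix as NF-kB-activating stimulus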
SF-1 act: activators of human nuclear receptor SF-1; Q13285; activation, % at 10 µM; 65,000 tested, 1.9% active; AID 522; CHO-K1 Gal4-SF-1 LBD luciferase reporter; % increase over DMSO SF-1-specific signal;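 active = activation above the mean activation of all tested compounds plus 3 SD, cut at about 50% in these data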
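Test system: transient Gal4-SF-1 LBD reporter, CHO-K1; Amount: 4,000 CHO-K1 cells per well; Doses: 10 µM only; Timing: compound exposure 20 h at 37 °C; Signal: luciferase light emission; Read-out basis: percent activation relative to DMSO median and mock-transfected background; Control set: DMSO negative control and −SF1 background wells; Replicates: one test per compound.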
* marks the source's active call; other numbers are inactive results; nt = not tested or not shown.

SMILES | RORA act | Jurkat viability | HEK293 NFkB inh | SF-1 act
COC(=O)c1cccc(NC(=O)c2cc3sccc3n2C)c1 | 44.8 | 7.9 | -21.1 | 67.0*
Clc1ccc2oc(-c3ccccn3)nc2c1 | 33.9 | 3.3 | -27.2 | 59.1*
O=C(CSc1nnnn1C1CCCCC1)Nc1nc2c(s1)CCCC2 | 30.2 | -1.9 | 2.6 | -10.8
Cc1ccc(-c2csc(NC(=O)c3ccno3)n2)cc1 | 60.3* | nt | -2.0 | 27.9
COc1cc(OC)c(-c2nc3cnccc3n2C)cc1OC | -3.3 | -2.1 | 13.7 | 6.4
O=C(NCc1nc(-c2ccccc2)no1)c1cccs1 | 3.5 | 7.9 | 16.6 | 5.0
CN(C)c1cccc(C(=O)NC2CCCCCC2)c1 | 26.3 | -1.6 | -15.3 | 74.6*
Cc1ccc(NC(=O)COc2ccc(/C(N)=N/O)cc2)cc1C | 6.6 | nt | 10.8 | -7.5
Brc1ccc(-c2noc(CCc3ccccc3)n2)o1 | 17.3 | -4.3 | -6.9 | 36.4
CNC(=O)c1cc2ccccc2o1 | -0.4 | nt | nt | 14.5
[N-]=[N+]=CC(=O)c1ccnc(C(=O)C=[N+]=[N-])c1 | -27.0 | nt | nt | 3.4
CN(C)c1ccc(C2C=C(c3ccc(Cl)cc3OC(F)F)Nc3ncnn32)cc1 (stereo unspecified) | 26.3 | 60.1* | 32.5 | -13.1
CCn1c(-c2ccc(N)cc2)nc2ccccc21 | 49.9* | -16.6 | -8.1 | 37.2
CCC(=O)N1c2ccccc2-c2nnc(SC)nc2OC1c1ccc(N(C)C)cc1 (stereo unspecified) | 26.4 | 1.5 | -3.3 | 1.9
Cc1[nH]c2ccccc2c1SCCNC(=O)c1ccc(Br)o1 | -18.0 | nt | 16.2 | -2.8
COC(=O)C(NC(=O)c1ccco1)(Nc1ccc(Br)cn1)C(F)(F)F (stereo unspecified) | -20.8 | nt | nt | 8.3
O/N=C/c1ccc(OCC(O)COc2ccc(/C=N/O)cc2)cc1 | -15.6 | nt | nt | -1.3
CN(C)/C=N/c1ncnc2c1cnn2-c1ccc(C(F)(F)F)cn1 | -1.6 | 1.3 | -24.0 | 81.8*
COc1ccc(-n2c(SCC(=O)N3CCCC3)nc3c([nH]c4ccccc43)c2=O)cc1 | -7.6 | 1.8 | 18.9 | 9.2
O=C(CSc1ncn[nH]1)Nc1nc(-c2ccccc2)ns1 | 37.8 | 0.3 | 13.2 | 54.6*
O=C(NCc1cccnc1)c1noc2c1CCCC2 | 14.3 | 5.5 | 1.6 | -6.9
COc1cccc2cc(-c3nc(-c4cccs4)cs3)c(=O)oc12 | 55.4* | 0.2 | -8.2 | 33.0
Cc1cccc(NC(=O)c2cc3ccccc3o2)c1 | 25.8 | 9.0 | -41.3 | 89.5*
O=S(=O)(NCCOCC(F)(F)C(F)F)c1ccc2oc3ccccc3c2c1 | 11.9 | 10.6 | 9.0 | -15.9
CCOC(=O)C(C)Sc1nc2c(cnn2-c2ccc(C)cc2)c(=O)[nH]1 (stereo unspecified) | 41.0 | 49.8* | 17.5 | 34.0
SMILES | RORA act | Jurkat viability | HEK293 NFkB inh | SF-1 act
COC(=O)c1ccc(Oc2nc3ccccc3n3c(C)nnc23)cc1 | -6.6 | nt | nt | -8.7
COc1ccccc1-c1nnc(NC(=O)C(C)C)s1 | 14.0 | -4.2 | 8.9 | 12.5
CCCn1nnc(NC(=O)c2cc3ccccc3o2)n1 | 49.4* | -3.7 | -13.9 | 19.6
CCOC(=O)CCn1nc(-c2ccc(Cl)cc2)cc1N | 41.4 | -3.8 | -23.8 | 70.0*
CC1CN(C(=O)Cc2ccc(-c3ccccc3)cc2)CC(C)O1 (stereo unspecified) | -9.7 | 0.8 | 5.9 | -2.2
O=C(NCc1cccs1)c1noc2c1CCCC2 | 55.0* | 68.0* | 17.0 | 4.1
Cn1c(=O)oc2cc(S(=O)(=O)Nc3ccc4c(c3)OCO4)ccc21 | 6.7 | 7.0 | 5.7 | -12.7
CCN(C)c1ccc(/C=N\n2nnnc2N)cc1 | 66.7* | 82.2* | -10.6 | 86.9*
C=CCn1c(-c2ccc(N)cc2)nc2ccccc21 | 38.0 | -15.7 | -27.0 | 56.9*
O=C(Nc1nccs1)c1ccc(COc2ccc(Cl)cc2)o1 | 4.8 | -4.7 | 7.9 | 29.3
O=C(NCc1cccc(F)c1)c1noc2c1CCCC2 | 24.5 | 59.8* | 9.4 | 17.8
CCOC(=O)COc1cccc2c(=O)n(CC(=O)NCc3ccc4c(c3)OCO4)ccc12 | 36.5 | 50.7* | 21.3 | -30.6
O=C(NCc1ccc(Cl)cc1)c1noc2c1CCCC2 | -2.5 | 2.2 | 7.4 | -3.1
CCOC(=O)CC(=O)CSc1nnc2c(n1)[nH]c1ccccc12 | 44.7 | 0.8 | 2.8 | 53.2*
Cc1ccc(-c2nnc(-c3ccccc3)o2)cc1Br | 8.3 | nt | nt | 42.8
CCOC(=O)c1cnc2c(-c3ccccc3)c(C)nn2c1N | 15.0 | nt | -5.6 | 15.3
O=C(c1ccccc1-c1ccccc1)N1CCN(c2ccccn2)CC1 | 16.4 | 83.8* | 25.3 | 5.7
CCOC(=O)c1ccc(NC(=O)c2cc3ccccc3o2)cc1 | 12.0 | 8.3 | -14.2 | 1.9
COc1ccc(Cl)cc1N1C(=O)C2CCCN2C1c1ccc(F)cc1 (stereo unspecified) | 2.7 | -8.2 | -9.9 | 2.1
CC(NC(=O)Cc1ccc(F)cc1)C(c1cccs1)N1CCN(C)CC1 (stereo unspecified) | -0.8 | 3.2 | 3.2 | -6.5
Cc1conc1NC(c1cccs1)c1ccc2cccnc2c1O (stereo unspecified) | -6.9 | 29.8* | 2.3 | -20.1
Brc1cccc(-c2nnc(-c3ccccc3)o2)c1 | 39.0 | -3.4 | -34.6 | 60.5*
COc1ccc(OC)c(S(=O)(=O)N2CCC(C(=O)N3CCc4ccccc4C3)CC2)c1 | -7.8 | -0.4 | 13.5 | -6.4
CCC1Oc2nc(SC)nnc2-c2ccccc2N1C(=O)c1ccccc1 (stereo unspecified) | 54.0* | -4.1 | -9.2 | 49.7*
O=C(Nc1nc(-c2ccccc2)cs1)c1cccs1 | 56.6* | 6.7 | 8.4 | 18.3
SMILES | RORA act | Jurkat viability | HEK293 NFkB inh | SF-1 act
Nc1nc(C2CC2)c(Sc2sc(N)nc2C2CC2)s1 | -0.6 | 24.8 | -34.8 | 16.6
CS(=O)(=O)N1CCN(c2nc3ccccc3s2)CC1 | 57.6* | 5.7 | -7.2 | 28.5
c1csc(-c2csc(-c3cccs3)n2)c1 | 30.0 | 5.8 | 3.3 | 62.6*
CCOC(=O)c1c(COc2ccccc2)oc2ccc(O)cc12 | 0.4 | 45.3* | 2.8 | 5.4
O=C(NCc1ccccc1)c1n[nH]nc1-c1ccccc1O | -6.6 | 11.5 | 5.3 | 10.3
Clc1ccc2nc(CSc3nc4ccccc4o3)cn2c1 | 13.3 | nt | nt | 50.2*
Cc1ccccc1OCC(=O)Nc1ccc2c(c1)OCO2 | -2.9 | 0.7 | -9.6 | -13.4
CCOC(=O)c1c(C)c(C(=O)Nc2ccc(N(C)C)cc2)c(C)n1CC | 54.3* | 58.7* | 17.5 | 72.1*
Cc1nc2ncnn2c(N2CCN(C(=O)Cc3cccs3)CC2)c1C | 5.1 | nt | 21.8 | 5.2
CCC(=O)Nc1cccc(NC(=O)c2cc3ccccc3o2)c1 | 58.1* | -3.4 | -34.6 | 24.6
COc1ccc2cc(C#N)c(N3CCN(Cc4nnnn4CCC(C)C)CC3)nc2c1 | 11.9 | -3.6 | 7.5 | 32.4
O=C(Nc1nccs1)c1ccc(COc2ccc(F)cc2)o1 | 8.0 | 1.1 | -9.8 | 63.6*
